Experimental data as given in PMC4123937 (Molecular Pharmaceutics, 2014).

Tested on: 4T1 mammary tumors
Type: in vivo, mouse (BALB/c)
Conditions: Alexa546-pHLIP i.v., time points 2, 4, 24, 48 h
Outline: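 Female BALB/c mice, s.c. 4T1 cells (8 × 10^5 cells/0.1 mL) in right flank; used at ~6 mm tumor diameter. Single tail-vein dose of 5 nmol (100 μL of 50 μM) Alexa546-labeled peptide in PBS. Necropsy at 2, 4, 24, 48 h; excised tumor, muscle, kidney, liver imaged immediately; mean fluorescence intensity quantified. Six mice per construct.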

Row | Sequence | Time postinjection of maximum fluorescence signal in tumor (4T1 tumor) | Time postinjection of maximal renal fluorescence signal (kidney)
1 | ACEEQNPWARYLEWLFPTETLLLEL [Var7] | 4 h | –
2 | ACDDQNPWRAYLDLLFPTDTLLLDLLW [Var3] | – | 24 h
